PABP polyA inh – PABP-poly(A) binding inhibition. P11940. PABP-poly(A) RNA binding, fluorescence polarization. calls only at 35 µM. hit rate 1% among 290,000. AID 2014;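 note: calls also rest on retests at 20 µM and on dose response follow-up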
IMP-1 inh – blocks Pseudomonas aeruginosa IMP-1 metallo-beta-lactamase. purified IMP-1, nitrocefin hydrolysis, epi-absorbance fluorescence. inhibition, % at 5.6 µM. hit rate 0.45% among 290,000. AID 1556;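 active = inhibition above the mean plus 3 SD of all compounds in the same screening run, cut at about 4.5% in these data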
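System: Purified IMP-1 | Read-out basis: Percent enzyme inhibition | Controls: IMP-1 with DMSO as 0%, enzyme-free DMSO as 100% | Replicates: One well per compound | Doses: 5.6 µM nominal single concentration | Detection: Epi-absorbance fluorescence, 480 nm excitation, 530 nm emission | Incubation: 25 °C, 15 min preincubation, 25 min reaction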
MLLE-PAM2 inh – blocks PAM2 peptide binding to the PABP1 MLLE domain; AID 588489; hit rate 0.36% among 360,000; GST-MLLE / FITC-PAM2 fluorescence polarization; P11940; inhibition, % at 20 µM; in the data active = inhibition above about 35%, passing the limit was not always enough
eIF4H inh – inhibitors of RNA binding by human eIF4H. hit rate 0.94% among 290,000. eIF4H fluorescence polarization binding assay. inhibition, % at 35 µM. Q15056;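 note: calls also rest on retests at 20 µM and on dose response follow-up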
VIM-2 inh – blocks Pseudomonas aeruginosa VIM-2 metallo-beta-lactamase | purified VIM-2, nitrocefin hydrolysis, epi-absorbance fluorescence | hit rate 0.89% among 290,000 | inhibition, % at 5.6 µM;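 active = inhibition above the mean of all tested compounds plus 3 SD, cutoff set per screening run, cut at about 7.5% in these data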;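 note: red hydrolysis product quenches plate fluorescence so inhibitors raise well fluorescence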
Of the large screens only hits and unclear results are named; the others gave an inactive call; ! = not confirmed by another sample. This is a sample that favours compounds with a hit; in the whole collection about 2.2% have one here. Unless noted, the rule behind the calls is not given here.

CC(=O)OC1N=C(c2ccccc2Cl)c2cc(Br)ccc2NC1=O (centres undefined)	none
CCN(CC)c1ccc(/C=C/[N+](=O)[O-])cc1	IMP-1 inh 6.5, eIF4H inh inconclusive
c1cc2c(cc1NC1=NCCO1)CCCC2	none (no result: PABP polyA inh, IMP-1 inh, eIF4H inh, VIM-2 inh)
c1ccc(P(c2ccccn2)c2ccccn2)cc1	MLLE-PAM2 inh 44.0
Cc1ccccc1N1C(=O)NC(=O)/C(=C\c2ccc3c(c2)CCCN3Cc2ccccc2)C1=O	none
C=CCN1C(=O)NC(=O)/C(=C/c2cc3c4c(c2)CCCN4CCC3)C1=O	eIF4H inh 76.6
O=c1[nH]c(=O)n(-c2ccccc2)c(O)c1N=Nc1ccc(Br)cc1	eIF4H inh 2.1
Cc1ccc2nc(N3CCC(C(=O)N4CCC5(CC4)OCCO5)CC3)sc2c1	none
Cc1ccc2nc(C)n(-c3ccc(F)cc3)c(=O)c2c1	none
COc1cc(/C=C(/C)[N+](=O)[O-])ccc1OCc1ccccc1Cl	none
COC(=O)C(C)Oc1cc(C)cc2oc(=O)c3c(c12)CCCC3 (centres undefined)	VIM-2 inh 9.9
COC(=O)C(C)Oc1cc(C)cc2oc(=O)c3c(c12)CCC3 (centres undefined)	VIM-2 inh 11.4
CN(C)[C@@H]1C(=O)C(C(N)=O)=C(O)[C@@]2(O)C(=O)C3=C(O)c4c(O)cccc4[C@@](C)(O)[C@H]3[C@H](O)[C@@H]12	PABP polyA inh active, eIF4H inh 87.1
CCC(C)C12CN3CCN(CC(C)(C3)C1=O)C2 (centres undefined)	none
O=C(O)c1cccc2c1NC(C(=O)O)C1CC(Sc3ccccc3[N+](=O)[O-])C(Cl)C21 (centres undefined)	IMP-1 inh 5.2
CCc1ccc2nc(N3CCC(C(=O)N4CCC5(CC4)OCCO5)CC3)sc2c1	PABP polyA inh active, eIF4H inh 2.3
C=C1C(O)(c2ccccc2)C2CC[N+]1(C)CC2 (centres undefined)	PABP polyA inh active
Nc1cc(Cl)c2nonc2c1[N+](=O)[O-]	none
O=C1/C(=C\c2cc3c(cc2Br)OCO3)N2CCC1CC2	PABP polyA inh active, eIF4H inh 70.2
CCOc1cccc(CNCCc2c(C)[nH]c3ccc(OC(F)(F)F)cc23)c1O	none
C=C1N2CCC(CC2)C1(O)c1ccc(C)cc1 (centres undefined)	none
Cc1ccc(/C=C2/C(=O)NC(=O)N(CCc3ccc(F)cc3)C2=O)o1	PABP polyA inh active, eIF4H inh inconclusive
CCC1C2CC3C4N(C)c5ccccc5C45CC(C2C5O)N3C1O (centres undefined)	none (no result: PABP polyA inh, IMP-1 inh, eIF4H inh, VIM-2 inh)
CC(C)N1C(=O)/C(=C/C=C/c2ccco2)C(=O)N(Cc2ccco2)C1=O	PABP polyA inh inconclusive, eIF4H inh inconclusive
NCCc1cc(O)c(O)cc1O	MLLE-PAM2 inh 46.8! (no result: PABP polyA inh, IMP-1 inh, eIF4H inh, VIM-2 inh)
CN(C)c1ccc(NC(=O)CN2C(=O)CN=C(c3ccccc3)c3cc(Cl)ccc32)cc1	IMP-1 inh 4.5
Cc1ccc(NC(=O)CN2C(=O)CN=C(c3ccccc3)c3cc(Cl)ccc32)cc1	none
COC(=O)c1cc(COc2cc(C)cc3oc(=O)c4c(c23)CCC4)c(C)o1	none (no result: IMP-1 inh, MLLE-PAM2 inh, VIM-2 inh)
CS(=O)(=O)c1ccc(C2=C(CNC(=O)c3nccs3)[C@H]3CC[C@@H](C2)N3CCOc2ccccc2)cc1	none (no result: PABP polyA inh, IMP-1 inh, eIF4H inh, VIM-2 inh)
Clc1ccc(C(c2ccccc2)c2ncc[nH]2)cc1 (centres undefined)	none
Cc1cc(OCc2nn[nH]n2)c2c3c(c(=O)oc2c1)CCC3	VIM-2 inh 11.8
O=c1[nH]c(=O)n(Cc2ccccc2)c(O)c1C=NCCCO	PABP polyA inh active, eIF4H inh 53.9
COc1nc(C)nc(NC(=O)NS(=O)(=O)c2ccccc2Cl)n1	none (no result: PABP polyA inh, IMP-1 inh, eIF4H inh, VIM-2 inh)
COc1cc2[nH]c(=O)n(-c3cccc(Cl)c3)c(=O)c2cc1OC	none
CC(C)[C@H](NC(=O)N1C[C@H]2C[C@@H](C1)c1cccc(=O)n1C2)C(=O)Nc1ccccc1F	none
O=C1NC(=S)NC(=O)C1=Cc1ccc2c(c1)CCN2CCCCl	PABP polyA inh active, eIF4H inh 68.4
C=CCN1C(=O)NC(=O)/C(=C/c2cnc(SC)nc2)C1=O	none
Cc1ccc2occ(CN3CC4CC(C3)c3cccc(=O)n3C4)c(=O)c2c1 (centres undefined)	none
N#CCCn1cc(C(=O)NCc2ccccc2)c(-c2ccc3c(c2)OCCO3)n1	none
Cn1c(O)c(C(c2ccncc2)c2c(O)n(C)c(=S)n(C)c2=O)c(=O)n(C)c1=S	none
NC(=O)CN1CCCC1=O	none
Cc1cc(C=C2C(=O)N(C)C(=S)N(C)C2=O)c(C)n1-c1ccncc1	IMP-1 inh 17.9
COc1cc2c(c(OC)c1O)-c1ccc(OC)c(=O)cc1C(NC(=O)C(F)(F)F)CC2 (centres undefined)	none (no result: PABP polyA inh, IMP-1 inh, eIF4H inh, VIM-2 inh)
COC(=O)C1=C(c2ccc(OC)c(OC)c2)C[C@@H]2CC[C@H]1N2C(=O)NC1CC1	none (no result: PABP polyA inh, IMP-1 inh, eIF4H inh, VIM-2 inh)
O=C1/C(=C/c2ccc3c(c2)OCO3)N2CCC1CC2	none
Cc1cc(OCC(=O)N[C@@H](Cc2ccccc2)C(=O)O)c2c3c(c(=O)oc2c1)CCCC3	VIM-2 inh 11.3
CCn1c(O)c(C(=O)CC2NCCc3ccccc32)c(=O)n(CC)c1=S (centres undefined)	IMP-1 inh 9.6
CCOc1ccc(-n2c(O)c(N=Nc3c(C)n(C)n(-c4ccccc4)c3=O)c(=O)[nH]c2=O)cc1	none
CCOCCCN=Cc1c(O)n(Cc2ccccc2)c(=O)[nH]c1=O	none
Nc1cc2nc3ccccc3nc2cc1N	PABP polyA inh active, eIF4H inh 90.8
Cc1ccnc(-n2c(C)cc(C=C3C(=O)N(C)C(=S)N(C)C3=O)c2C)c1	none
CCOC(=O)/C(CCCN(CC)CC)=N\O	PABP polyA inh active
N#CCCn1cc(C(=O)Nc2ccccc2Br)c(-c2ccc3c(c2)OCCO3)n1	eIF4H inh active
CCN1C(=O)C(=C/C=C/c2ccco2)C(=O)N(CC)C1=S	IMP-1 inh 5.8
Nc1nnc(P(c2ccccc2)c2ccccc2)s1	none
FC(F)(F)c1ccc(-c2ccc3c(c2)CNCc2cnnn2-3)cc1	none (no result: PABP polyA inh, IMP-1 inh, eIF4H inh, VIM-2 inh)
Cc1ccc2[nH]c3c(c2c1)CN(C(=O)CN1C[C@H]2C[C@@H](C1)c1cccc(=O)n1C2)CC3	PABP polyA inh active
O=C1C(Cl)=CC(=Nc2ccc(O)cc2)C=C1Cl	MLLE-PAM2 inh 45.6 (no result: PABP polyA inh, IMP-1 inh, eIF4H inh, VIM-2 inh)
CCOC(=O)c1c(NC(=O)c2c(N)n(CCCOC)c3nc4ccccc4nc23)sc2c1CCCC2	PABP polyA inh active, eIF4H inh inconclusive
CN(C)c1ccc(/C=C2\C(=O)NC(=O)N(CCc3ccc(F)cc3)C2=O)cc1	PABP polyA inh active, eIF4H inh 110.7
O=C(Cn1ncc2c3ccccc3n(Cc3cccc(Cl)c3)c2c1=O)N1CCC2(CC1)OCCO2	PABP polyA inh active, eIF4H inh 73.0
Nc1c2c(nc3ccccc13)CCN(Cc1ccccc1)C2	PABP polyA inh inconclusive, eIF4H inh inconclusive
COC(=O)C1=C(c2ccc(-c3ccccc3)c(F)c2)C[C@@H]2CC[C@H]1N2C(=O)NCCc1ccccc1	none (no result: PABP polyA inh, IMP-1 inh, eIF4H inh, VIM-2 inh)
Cn1c(O)c(C(c2ccccn2)c2c(O)n(C)c(=S)n(C)c2=O)c(=O)n(C)c1=S	eIF4H inh 57.0

Screening results from PubChem BioAssay.
